In publication PMC5643981 (Chemical Science, 2017):
Marks after values point to notes of the source that are not given here.

Columns and labels:
[1] = system: Pseudomonas aeruginosa strain PAO1 biofilm; experiment: Biofilm inhibition; type: cell-based
Outline: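 PAO1 grown overnight in LB at 37 °C with 180 rpm shaking, washed in 0.25% (w/v) nutrient broth no. 2 and set to OD600 1. 20 μL goes into 180 μL of the same medium with sterile-filtered test compound and polymyxin B. Incubated humid, static, 24–25 h at 37 °C, washed twice with water. Viability read by 0.5 mM WST-8 + 20 μM phenazine ethosulfate (2.5–3 h, 37 °C), supernatant A450.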

[2] = system: Pseudomonas aeruginosa strain PAO1 biofilm; experiment: Dispersal of preformed biofilm; type: cell-based
Outline: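 Biofilm formed 24 h at 37 °C, static, in 0.25% (w/v) nutrient broth no. 2 from washed overnight PAO1 (OD600 1) without compound. Wells washed twice with water, then given sterile-filtered test compound plus polymyxin B in the same broth for another 24 h at 37 °C, static. After two washes, stained with 0.5 mM WST-8 + 20 μM phenazine ethosulfate (2.5–3 h, 37 °C); supernatant A450 read.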

Substance: Polymyxin B [Pmx]
- MBIC of Pmx +0.5 μg mL^–1 36b ([1]; Pmx in the presence of 0.5 μg mL^–1 36b): 1.5 μg mL^–1
- MBIC of Pmx +1 μg mL^–1 29b ([1]; Pmx in the presence of 1 μg mL^–1 29b): 1.5 μg mL^–1
- Dispersal, Pmx with 29b ([2]; Measured with 8 μg mL^–1 of 29b in the presence of 1.5 μg mL^–1 of Pmx): 100% ^i
- Dispersal, Pmx with 36b ([2]; Measured with 8 μg mL^–1 of 36b in the presence of 1.5 μg mL^–1 of Pmx): 100% ^i
